Reference: ChEMBL document CHEMBL5674884, “Ezh2 inhibition in Kras-driven lung cancer amplifies inflammation and associated vulnerabilities” (J Exp Med, 2018)
The source made the active and inactive calls.

Columns and labels:
[1] = system: A549; assay: Reversal of GSK126 dependent antiinflammatory activity in human A549 cells assessed as decrease in Il1ra level by qRT-PCR analysis; format: functional, cell-based
[2] = system: A549; assay: Reversal of GSK126 dependent antiinflammatory activity in human A549 cells assessed as decrease in Irak1 level by qRT-PCR analysis; format: functional, cell-based
[3] = system: A549; assay: Reversal of GSK126 dependent antiinflammatory activity in human A549 cells assessed as decrease in IL-6 level by qRT-PCR analysis; format: functional, cell-based
[4] = system: A549; assay: Reversal of GSK126 dependent antiinflammatory activity in human A549 cells assessed as decrease in Ccl2 level by qRT-PCR analysis; format: functional, cell-based
[5] = system: NSCLC; assay: Antitumor activity against Kras G12D/+ expressing mouse NSCLC cells xenografted in BALB/c nude mouse assessed as reduction in lung adenoma formation at 50 mg/kg, iv for 12 days by H&E staining analysis; format: functional, organism-based; conditions: time 12.0 day
[6] = system: NSCLC; assay: Antitumor activity against Kras G12D/+ expressing mouse NSCLC cells xenografted in BALB/c nude mouse assessed as reduction in tumor burden at 50 mg/kg, iv for 30 days; format: functional, organism-based; conditions: time 30.0 day
[7] = system: NSCLC; assay: Anti-tumor activity against Kras G12D/+ expressing mouse NSCLC cells xenografted in BALB/c nude mouse assessed as decrease in frequency distribution of lesions at 50 mg/kg, iv for 30 days; format: functional, organism-based; conditions: time 30.0 day
[8] = system: NSCLC; assay: Anti-tumor activity against Ezh2i knockdown NSCLC cells (unknown origin) xenografted in BALB/c nude mouse assessed as increase in lifespan at 50 mg/kg, iv measured for 30 days; format: functional, organism-based; conditions: time 30.0 day
[9] = target: Histone-lysine N-methyltransferase EZH2 (Mus musculus) (UniProt Q61188); assay: In vivo inhibition of EZH2 in BALB/c nude mouse xenografted with Kras G12D/+ NSCLC cells (unknown origin) assessed as H3K27me3 level at 50 mg/kg, iv for 30 days by IHC analysis; format: functional, organism-based; conditions: time 30.0 day
[10] = system: NSCLC; assay: Antiinflammatory activity in […] EZH2 inhibited mouse NSCLC cells xenografted in BALB/C mouse assessed as upregulation of NF-kappaB pathway at 50 mg/kg, iv for 10 days; format: functional, organism-based; conditions: time 10.0 day
Method in brief: (§1)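 Tail vein grafts of Kras G12D/+;Trp53-/- cells in nude mice, treated daily with 50 mg/kg GSK126 for 10 d (n = 4) or to humane endpoint (n = 3), or vehicle (n = 2). GFP+ tumor cells sorted by FACS, RNA-seq run, fold change taken over vehicle, and pathway activity inferred by PROGENy scoring.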

[11] = system: NSCLC; assay: Upregulation of Cxcr4 gene in mouse NSCLC cells expressing KrasG12D/+; format: functional, cell-based
[12] = target: Histone-lysine N-methyltransferase EZH2 (Mus musculus) (UniProt Q61188); assay: In vivo inhibition of Ezh2 in BALB/c nude mouse xenografted with KrasG12D/+ expressing NSCLC cells (unknown origin) assessed as upregulation of H3K27me3 at 50 mg/kg, iv by IHC analysis; format: functional, organism-based
[13] = target: Histone-lysine N-methyltransferase EZH2 (Mus musculus) (UniProt Q61188); assay: In vivo inhibition of Ezh2 in BALB/c nude mouse xenografted with KrasG12D/+ expressing NSCLC cells (unknown origin) assessed as upregulation of H3K27ac at 50 mg/kg, iv by IHC analysis; format: functional, organism-based
[14] = target: Histone-lysine N-methyltransferase EZH2 (Mus musculus) (UniProt Q61188); assay: In vivo inhibition of Ezh2 in BALB/c nude mouse xenografted with KrasG12D/+ expressing NSCLC cells (unknown origin) assessed as upregulation of H3K27ac at 50 mg/kg, iv by qRT-PCR analysis; format: functional, organism-based
[15] = target: Histone-lysine N-methyltransferase EZH2 (Mus musculus) (UniProt Q61188); assay: Inhibition of Ezh2 in mouse NSCLC cells co-cultured with Raw264.7 cells assessed as H3K27ac level by qRT-PCR analysis; format: cell-based
[16] = target: Histone-lysine N-methyltransferase EZH2 (Homo sapiens) (UniProt Q15910); assay: Inhibition of Ezh2 in human A549 cells assessed as p65 phosphorylation by Immunoblot analysis; format: cell-based
Method in brief: (§2)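 A549, H1944 and H2122 cells treated continuously 5 d with GSK126 or vehicle, then replated at low confluence. Whole-cell RIPA extracts immunoblotted for phospho-p65 (S536) and total p65.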

[17] = target: Histone-lysine N-methyltransferase EZH2 (Homo sapiens) (UniProt Q15910); assay: Inhibition of Ezh2 in human NCI-H1944 cells assessed as p65 phosphorylation by Immunoblot analysis; format: cell-based; method in brief: as §2
[18] = target: Histone-lysine N-methyltransferase EZH2 (Homo sapiens) (UniProt Q15910); assay: Inhibition of Ezh2 in human NCI-H2122 cells assessed as p65 phosphorylation by Immunoblot analysis; format: cell-based; method in brief: as §2
[19] = target: Histone-lysine N-methyltransferase EZH2 (Homo sapiens) (UniProt Q15910); assay: Inhibition of Ezh2 in human A549 cells assessed as enhanced NF- kappa B activity; format: cell-based
Method in brief: (§3)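 A549 cells carrying an NF-kB-responsive element/minimal TA promoter luciferase reporter, pretreated with GSK126 or vehicle. Stimulated with TNF-a for 3 h, or continuously with TNF-a or LPS over 16 h. Luminescence read on plate reader; two-way ANOVA; three independent experiments.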

[20] = target: Histone-lysine N-methyltransferase EZH2 (Homo sapiens) (UniProt Q15910); assay: Inhibition of Ezh2 in TNF-alpha stimulated human A549 cells assessed as enhanced NF- kappa B activity; format: cell-based; method in brief: as §3
[21] = target: Histone-lysine N-methyltransferase EZH2 (Homo sapiens) (UniProt Q15910); assay: Inhibition of Ezh2 in LPS stimulated human A549 cells assessed as enhanced NF- kappa B activity; format: cell-based; method in brief: as §3
[22] = target: Histone-lysine N-methyltransferase EZH2 (Mus musculus) (UniProt Q61188); assay: In vivo inhibition of Ezh2 in BALB/c nude mouse expressing KrasG12D/+ assessed as phospho-Akt expression at 50 mg/kg, iv in the presence of BTZ/NM by Immunoblot analysis; format: functional, organism-based
Method in brief: (§4)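 Mice with Kras G12D/+;Trp53-/- lung grafts given GSK126 or vehicle, randomized after 15 d to one maximum tolerated dose of BTZ and NM, and sacrificed 20 h later. Tumor lysates in RIPA with protease/phosphatase inhibitors, equal protein run on 4-12% Bis-Tris gels and immunoblotted with ECL detection for phospho-Akt, cleaved Parp1 and cleaved caspase-3.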

[23] = target: Histone-lysine N-methyltransferase EZH2 (Mus musculus) (UniProt Q61188); assay: In vivo inhibition of Ezh2 in BALB/c nude mouse expressing KrasG12D/+ assessed as Parp1 expression at 50 mg/kg, iv in the presence of BTZ/NM by Immunoblot analysis; format: functional, organism-based; method in brief: as §4
[24] = target: Histone-lysine N-methyltransferase EZH2 (Mus musculus) (UniProt Q61188); assay: In vivo inhibition of Ezh2 in BALB/c nude mouse expressing KrasG12D/+ assessed as Caspase-3 cleavage expression at 50 mg/kg, iv in the presence of BTZ/NM by Immunoblot analysis; format: functional, organism-based; method in brief: as §4
[25] = system: NSCLC; assay: Antitumor activity against KrasG12D/+ expressing mouse NSCLC cells xenografted in BALB/c nude mouse assessed as reduced cell proliferation at 50 mg/kg, iv in the presence of BTZ/NM; format: functional, organism-based
Method in brief: (§5)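 Tumors from mice given daily GSK126/vehicle then alternating BTZ/NM, stained by IHC (n = 3 animals). Lung area divided into equal fields; ten fields per animal counted automatically for immunoreactive cells.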

[26] = system: NSCLC; assay: Antitumor activity against KrasG12D/+ expressing mouse NSCLC cells xenografted in BALB/c nude mouse assessed as reduced tumor growth at 50 mg/kg, iv in the presence of BTZ/NM; format: functional, organism-based
Method in brief: (§6)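 Nude mice with tail-vein Kras G12D/+;Trp53-/- grafts dosed daily with GSK126 or vehicle from day 4 (n = 7/6). BTZ and NM then given on alternating days from day 19: BTZ 0.8 mg/kg on day one, 0.2 mg/kg plus NM 5 mg/kg on day two. Luciferase imaging analyzed by two-way ANOVA; survival recorded to humane endpoint.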

[27] = system: NSCLC; assay: Antitumor activity against KrasG12D/+ expressing mouse NSCLC cells xenografted in BALB/c nude mouse assessed as increase in survival rate at 50 mg/kg, iv in the presence of BTZ/NM; format: functional, organism-based; method in brief: as §6
[28] = target: Histone-lysine N-methyltransferase EZH2 (Mus musculus) (UniProt Q61188); assay: In vivo inhibition of Ezh2 in BALB/c nude mouse expressing KrasG12D/+ assessed as Erk1/2 phosphorylation at 50 mg/kg, iv in the presence of BTZ/NM by IHC staining; format: functional, organism-based; method in brief: as §5
[29] = target: Histone-lysine N-methyltransferase EZH2 (Mus musculus) (UniProt Q61188); assay: In vivo inhibition of Ezh2 in BALB/c nude mouse expressing KrasG12D/+ assessed as increased survival rate at day 21 at 50 mg/kg, iv in the presence of BTZ/NM; format: functional, organism-based; method in brief: as §6
[30] = target: Histone-lysine N-methyltransferase EZH2 (Mus musculus) (UniProt Q61188); assay: In vivo inhibition of Ezh2 in BALB/c nude mouse expressing KrasG12D/+ assessed as cleaved Caspase-3 at 50 mg/kg, iv in the presence of BTZ/NM by IHC staining; format: functional, organism-based; method in brief: as §5
[31] = target: Histone-lysine N-methyltransferase EZH2 (Mus musculus) (UniProt Q61188); assay: In vivo inhibition of Ezh2 in BALB/c nude mouse expressing Kras G12D/+ assessed as Erk1/2 expression level at 50 mg/kg, iv by IHC staining; format: functional, organism-based; method in brief: as §5
[32] = target: Histone-lysine N-methyltransferase EZH2 (Mus musculus) (UniProt Q61188); assay: In vivo inhibition of Ezh2 in BALB/c nude mouse expressing Kras G12D/+ assessed as Erk1/2 expression level at 50 mg/kg, iv by immunoblotting analysis; format: functional, organism-based
[33] = target: Histone-lysine N-methyltransferase EZH2 (Mus musculus) (UniProt Q61188); assay: In vivo inhibition of Ezh2 in BALB/c nude mouse expressing Kras G12D/+ assessed as reduction of Akt phosphorylation at 50 mg/kg, iv by immunoblotting analysis; format: functional, organism-based; method in brief: as §4
[34] = system: NSCLC; assay: Antitumor activity in KrasG12D/+ harbouring mouse NSCLC cells xenografted in BALB/c nude mouse assessed as reduced tumor progression; format: functional; conditions: dose 50.0 mg/kg, route iv
[35] = system: NSCLC; assay: Antiinflammatory activity in […] EZH2 inhibited mouse NSCLC cells xenografted in BALB/C mouse assessed as upregulation of TNF-alpha pathway at 50 mg/kg, iv for 10 days; format: functional, organism-based; conditions: time 10.0 day; method in brief: as §1
[36] = system: NSCLC; assay: Antiinflammatory activity in […] EZH2 inhibited mouse NSCLC cells xenografted in BALB/C mouse assessed as upregulation of JAK/STAT pathway at 50 mg/kg, iv for 10 days; format: functional, organism-based; conditions: time 10.0 day; method in brief: as §1

Chain of Histone-lysine N-methyltransferase EZH2 (Mus musculus) (Q61188 whole entry): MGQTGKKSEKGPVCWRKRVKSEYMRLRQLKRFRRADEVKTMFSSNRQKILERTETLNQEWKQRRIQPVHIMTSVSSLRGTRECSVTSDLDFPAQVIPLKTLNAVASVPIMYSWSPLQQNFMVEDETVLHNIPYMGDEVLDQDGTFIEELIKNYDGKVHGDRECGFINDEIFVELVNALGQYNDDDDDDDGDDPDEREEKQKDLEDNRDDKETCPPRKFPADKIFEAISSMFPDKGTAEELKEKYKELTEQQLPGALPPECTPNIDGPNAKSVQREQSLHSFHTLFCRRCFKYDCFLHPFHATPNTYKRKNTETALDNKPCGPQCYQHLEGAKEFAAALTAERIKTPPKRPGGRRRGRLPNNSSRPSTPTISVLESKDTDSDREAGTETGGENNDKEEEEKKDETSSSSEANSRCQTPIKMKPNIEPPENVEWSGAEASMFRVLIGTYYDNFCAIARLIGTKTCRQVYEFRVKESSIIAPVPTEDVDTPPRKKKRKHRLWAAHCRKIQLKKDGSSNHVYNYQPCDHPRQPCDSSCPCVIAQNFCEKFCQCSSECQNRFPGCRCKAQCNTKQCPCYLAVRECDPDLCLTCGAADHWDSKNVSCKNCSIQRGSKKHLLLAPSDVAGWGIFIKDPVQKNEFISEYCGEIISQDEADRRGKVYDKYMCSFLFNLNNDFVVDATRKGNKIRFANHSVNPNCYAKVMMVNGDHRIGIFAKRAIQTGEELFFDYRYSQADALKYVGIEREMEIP
Chain of Histone-lysine N-methyltransferase EZH2 (Homo sapiens) (Q15910 whole entry, looked up): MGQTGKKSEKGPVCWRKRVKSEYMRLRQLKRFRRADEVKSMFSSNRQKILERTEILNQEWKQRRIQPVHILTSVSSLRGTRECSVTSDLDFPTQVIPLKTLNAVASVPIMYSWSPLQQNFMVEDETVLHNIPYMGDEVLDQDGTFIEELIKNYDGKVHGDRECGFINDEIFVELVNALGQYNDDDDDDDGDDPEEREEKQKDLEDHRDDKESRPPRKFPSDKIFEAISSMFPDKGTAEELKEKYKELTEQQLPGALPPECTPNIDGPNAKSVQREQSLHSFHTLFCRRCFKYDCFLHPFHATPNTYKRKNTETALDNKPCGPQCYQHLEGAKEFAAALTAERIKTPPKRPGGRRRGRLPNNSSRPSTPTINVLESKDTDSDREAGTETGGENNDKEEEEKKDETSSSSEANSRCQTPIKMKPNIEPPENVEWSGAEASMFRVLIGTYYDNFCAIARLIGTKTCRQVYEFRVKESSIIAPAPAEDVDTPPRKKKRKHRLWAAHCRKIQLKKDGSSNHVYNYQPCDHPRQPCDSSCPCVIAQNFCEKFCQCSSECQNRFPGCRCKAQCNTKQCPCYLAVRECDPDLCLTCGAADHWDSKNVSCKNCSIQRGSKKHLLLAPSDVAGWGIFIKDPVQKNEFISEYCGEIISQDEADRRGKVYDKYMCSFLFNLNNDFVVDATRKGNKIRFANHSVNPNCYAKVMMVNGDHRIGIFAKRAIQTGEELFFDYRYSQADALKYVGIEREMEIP

CN1CC[C@H](c2c(O)cc(O)c3c(=O)cc(-c4ccccc4Cl)oc23)[C@H](O)C1
active: Activity [1] | Activity [2] | Activity [3] | Activity [4]

CC[C@H](C)n1cc(C)c2c(C(=O)NCc3c(C)cc(C)[nH]c3=O)cc(-c3ccc(N4CCNCC4)nc3)cc21
active: Activity [5] | Activity [6] | Activity [7] | Activity [8] | inhibition [9] | Activity [10] | Activity [11] | inhibition [12] | inhibition [13] | inhibition [14] | inhibition [15] | inhibition [16] | inhibition [17] | inhibition [18] | inhibition [19] | inhibition [20] | inhibition [21] | inhibition [22] | inhibition [23] | inhibition [24] | Activity [25] | Activity [26] | Activity [27] | inhibition [28] | inhibition [29] | inhibition [30] | inhibition [31] | inhibition [32] | inhibition [33] | Activity [34] | Activity [35] | Activity [36]
